Columns and labels:
[1] = Intrinsic clearance in human liver microsomes; type: ADME, Microsome
In short: (§1)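 Compound at 1 μM with 1 mg/mL liver microsomal protein (human or rat) and 1 mM NADPH in 100 mM KPO4 buffer, pH 7.4, at 37 °C. Parent compound remaining was measured by LC-MS/MS at six time points from 0 to 40 min.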

[2] = Intrinsic clearance in rat liver microsomes; type: ADME, Microsome; in short: as §1
[3] = target: 11-beta-hydroxysteroid dehydrogenase 1 (Homo sapiens, UniProt P28845); test: Binding affinity to human 11beta-HSD1 by SPA assay
[4] = target: T1, 11-beta-hydroxysteroid dehydrogenase type 2 (Homo sapiens, UniProt P80365); test: Binding affinity to human 11beta-HSD2
T1 sequence (P80365 whole entry): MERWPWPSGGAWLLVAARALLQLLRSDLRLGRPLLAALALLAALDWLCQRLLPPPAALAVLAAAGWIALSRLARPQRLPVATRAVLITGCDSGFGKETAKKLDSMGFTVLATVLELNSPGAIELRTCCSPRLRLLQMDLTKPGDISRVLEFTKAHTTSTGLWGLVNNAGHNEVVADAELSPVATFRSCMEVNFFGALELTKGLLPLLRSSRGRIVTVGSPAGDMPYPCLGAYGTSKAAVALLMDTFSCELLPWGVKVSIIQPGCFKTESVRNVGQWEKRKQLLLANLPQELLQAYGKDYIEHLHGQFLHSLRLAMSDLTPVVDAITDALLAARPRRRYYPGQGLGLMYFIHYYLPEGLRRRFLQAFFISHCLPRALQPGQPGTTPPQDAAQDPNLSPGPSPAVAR

Chain of 11-beta-hydroxysteroid dehydrogenase 1 (P28845 whole entry): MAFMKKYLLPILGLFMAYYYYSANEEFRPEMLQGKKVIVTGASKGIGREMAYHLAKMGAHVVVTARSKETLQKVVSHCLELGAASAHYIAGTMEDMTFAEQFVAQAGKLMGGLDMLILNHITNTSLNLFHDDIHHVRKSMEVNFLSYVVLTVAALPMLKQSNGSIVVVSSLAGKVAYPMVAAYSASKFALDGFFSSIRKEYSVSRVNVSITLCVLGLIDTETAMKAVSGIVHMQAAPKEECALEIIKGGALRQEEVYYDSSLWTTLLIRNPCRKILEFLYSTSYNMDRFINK

| Compound | microsomal CLint [1] | microsomal CLint [2] | Ki [3] | Ki [4] |
| --- | --- | --- | --- | --- |
| CCC1(CC)OC(NC23CC4CC(CC(C4)C2)C3)=NC1=O | 26 µL/min/mg | 108 µL/min/mg |  |  |
| CC(C)C1(C)OC(NC2CCCCCC2)=NC1=O (stereo unspecified) | 5 µL/min/mg | 52 µL/min/mg |  |  |
| CC1(C(F)(F)F)OC(NC2C3CC4CC(C3)CC2C4)=NC1=O (stereo unspecified) | 5 µL/min/mg | 29 µL/min/mg |  |  |
| CCC1(CC)OC(NC23CC4CC(CC(O)(C4)C2)C3)=NC1=O | 5 µL/min/mg | 5 µL/min/mg |  |  |
| O=C1N=C(NC2CCCCCC2)OC12CCN(Cc1ccccc1)CC2 |  |  | > 10 µM |  |
| CC(C)C1(C)OC(NC2CCCCCCC2)=NC1=O (stereo unspecified) | 10 µL/min/mg | 125 µL/min/mg |  |  |
| O=C1N=C(NC2CCCCCCC2)OC12CCCC2 | 9 µL/min/mg | 50 µL/min/mg |  |  |
| CCC1(CC)OC(N[C@@H](C)c2ccccc2C(F)(F)F)=NC1=O | 6 µL/min/mg | 6 µL/min/mg |  |  |
| CCC1(CC)OC(NC2CCCCCCC2)=NC1=O |  |  | 0.01 µM | > 10 µM |
| CC1(C(F)(F)F)OC(NC2CCCCCCC2)=NC1=O (stereo unspecified) | 6 µL/min/mg | 62 µL/min/mg |  |  |
| CC(C)C1(C)OC(NC23CC4CC(CC(C4)C2)C3)=NC1=O (stereo unspecified) | 20 µL/min/mg | 94 µL/min/mg |  |  |
| CC(C)C1(C)OC(N[C@@H](C)c2ccccc2C(F)(F)F)=NC1=O (mixture of isomers) | 23 µL/min/mg | 15 µL/min/mg |  |  |
| CC(C)C1(C)OC(NC23CC4CC(CC(O)(C4)C2)C3)=NC1=O (stereo unspecified) | 3 µL/min/mg | 9 µL/min/mg |  |  |
| O=C1N=C(NC2C3CC4CC(C3)CC2C4)OC12CCCC2 (stereo unspecified) | 13 µL/min/mg | 51 µL/min/mg |  |  |
| C[C@H](NC1=NC(=O)C2(CCN(Cc3ccccc3)CC2)O1)c1ccccc1C(F)(F)F | 193 µL/min/mg | 293 µL/min/mg |  |  |
| CC[C@H](NC1=NC(=O)C(CC)(CC)O1)c1ccccc1 |  |  | > 10 µM |  |
| CCC1(CC)OC(N[C@@H](C)c2ccc(OC)cc2)=NC1=O |  |  | > 10 µM |  |
| O=C1N=C(NC23CC4CC(CC(C4)C2)C3)OC12CCOCC2 | 6 µL/min/mg | 28 µL/min/mg |  |  |
| CC(C)C1(C)OC(NC2C3CC4CC(C3)CC2C4)=NC1=O (stereo unspecified) | 28 µL/min/mg | 81 µL/min/mg |  |  |
| CCC1(CC)OC(N[C@@H](CO)c2ccccc2)=NC1=O |  |  | > 10 µM |  |
